This note sets out measurements from ChEMBL document CHEMBL1125542, “Dihydropyrimidine calcium channel blockers. 4. Basic 3-substituted-4-aryl-1,4-dihydropyrimidine-5-carboxylic acid esters. Potent antihypertensive agents” (J Med Chem, 1992).

The species named for assay [1] is Oryctolagus cuniculus. Briefly: In vitro inhibition of potassium-contracted rabbit aorta strips. In kind it is functional. The gist of the method:
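Rabbit thoracic aorta strips contracted with potassium chloride (100 mM) in the presence of calcium. IC50 is the drug concentration giving 50% relaxation, reported with 95% confidence intervals.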

Assay [2] is filed under the species Oryctolagus cuniculus. Briefly: In vitro evaluation for the inhibition of potassium-contracted rabbit aorta strips by vasorelaxant assay. The class given is functional. The gist of the method: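 Rabbit thoracic aorta strips contracted with potassium chloride (100 mM) in the presence of calcium. IC50 taken as the drug concentration giving 50% relaxation of the contraction, reported with 95% confidence intervals.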

In the assay listed under Oryctolagus cuniculus [1], `CCO/C(O)=C1\C(C)=NC(=S)N(C(=O)OC2CCN(Cc3ccccc3)CC2)C1c1ccccc1C(F)(F)F` (configuration not stated) registered an IC50 of 9 nM.
Turning to `CCOC(=O)N1C(=S)N=C(C)/C(=C(/O)OCCN(C)Cc2ccccc2)C1c1ccccc1C(F)(F)F` (configuration not stated), in the assay listed under Oryctolagus cuniculus [1], the IC50 came to 22 nM. Against the preceding molecule, the IC50 is about 2.4-fold higher.
`CC1=C(C(=O)OCC(C)C)C(c2ccccc2C(F)(F)F)N(C(=O)OC2CCN(Cc3ccccc3)CC2)C(=O)N1` (configuration not stated) returned an IC50 in the assay filed under Oryctolagus cuniculus [1] of 98 nM.
Same read-out and setting: then `CC1=C(C(=O)OC(C)C)C(c2cccc([N+](=O)[O-])c2)N(CCCN(C)Cc2ccccc2)C(S)=N1` (configuration not stated), with 72 nM; and `CCO/C(O)=C1\C(C)=NC(=S)N(C(=O)OC(C)C)C1c1ccccc1C(F)(F)F` (configuration not stated), with 50 nM.
For `CCOC(=O)C1=C(C)N=C(S)NC1c1cccc([N+](=O)[O-])c1` (configuration not stated), the IC50 in the assay filed under Oryctolagus cuniculus [1] was > 1000 nM.
`CC1=NC(=S)N(C(=O)OC2CCN(Cc3ccccc3)CC2)C(c2ccccc2Cl)/C1=C(\O)OC(C)C` (configuration not stated): the IC50 in the assay listed under Oryctolagus cuniculus [1] stood at 5 nM.
With `CCCN1C(S)=NC(C)=C(C(=O)OC2CCN(Cc3ccccc3)CC2)C1c1ccccc1C(F)(F)F` (configuration not stated), the IC50 in the assay listed under Oryctolagus cuniculus [1] was > 1000 nM.
Molecule `CC1=NC(=S)N(C(=O)OC2CCN(Cc3ccccc3)CC2)C(c2ccccc2C(F)(F)F)/C1=C(\O)OC(C)C` (configuration not stated) yielded an IC50 in the assay listed under Oryctolagus cuniculus [1] of 5 nM.
Same read-out and setting: then `CC1=NC(=S)N(C(=O)OC2CCN(Cc3ccc(F)cc3)CC2)[C@@H](c2ccccc2C(F)(F)F)/C1=C(\O)OC(C)C`, with > 1000 nM; and `CC1=C(C(=O)OC(C)C)C(c2cccc([N+](=O)[O-])c2)N(C(=O)O[C@@H](C)CN(C)Cc2ccccc2)C(=O)N1` (some centres not stated), with 57 nM; and `CCOC(=O)N1C(=S)N=C(C)/C(=C(/O)OCC)C1c1ccccc1C(F)(F)F` (configuration not stated), with 41 nM.
Regarding `CCOC(=O)N1C(=S)N=C(C)/C(=C(/O)OCCN(C)Cc2ccccc2)C1c1cccc([N+](=O)[O-])c1` (configuration not stated), the midpoint of inhibition in the assay listed under Oryctolagus cuniculus [1], the IC50, lay at 34 nM.
In the assay filed under Oryctolagus cuniculus [1], `CCO/C(O)=C1\C(C)=NC(=S)N(C(=O)OCCN(C)Cc2ccccc2)C1c1ccccc1C(F)(F)F` (configuration not stated) came in with an IC50 of 23 nM.
On the same count and under the same terms, then `CC1=C(C(=O)OC(C)C)C(c2ccccc2C(F)(F)F)N(C(=O)O[C@@H]2CCN(Cc3ccccc3)C2)C(=O)N1` (some centres not stated), with 360 nM; and `CCOC(=O)N1C(=S)N=C(C)/C(=C(/O)OCC)C1c1cccc([N+](=O)[O-])c1` (configuration not stated), with 17 nM; and `CC1=C(C(=O)OC(C)C)C(c2cccc([N+](=O)[O-])c2)N(C(=O)OC2CCN(Cc3ccccc3)CC2)C(=O)N1` (configuration not stated), with 12 nM.
The molecule `CC1=C(C(=O)OC(C)C)C(c2ccccc2C(F)(F)F)N(C(=O)O[C@H]2CCN(Cc3ccccc3)C2)C(=O)N1` (some centres not stated) registered an IC50 in the assay listed under Oryctolagus cuniculus [1] of 790 nM.
Still for that read-out and setting: the same measure for `CCO/C(O)=C1\C(C)=NC(=S)N(C(=O)OCCN(C)Cc2ccccc2)C1c1cccc([N+](=O)[O-])c1` (configuration not stated): 29 nM.
Molecule `COC(=O)C1=C(C)NC(C)=C(C(=O)OC)C1c1ccccc1[N+](=O)[O-]` [NIFEDIPINE] yielded an IC50 in the assay filed under Oryctolagus cuniculus [2] of 2 nM.
In the assay filed under Oryctolagus cuniculus [1], `CC1=NC(=S)N(C(=O)OC2CCN(Cc3ccccc3)CC2)C(c2ccccc2[N+](=O)[O-])/C1=C(\O)OC(C)C` (configuration not stated) showed an IC50 of 2 nM. In other words, the single-digit nanomolar range.
As to `CC1=C(C(=O)OC(C)C)C(c2ccccc2[N+](=O)[O-])N(C(=O)OC2CCN(Cc3ccccc3)CC2)C(=O)N1` (configuration not stated), in the assay listed under Oryctolagus cuniculus [1], the midpoint of inhibition, the IC50, lay at 8 nM.
`CC1=C(C(=O)OC(C)C)C(c2cccc([N+](=O)[O-])c2)N(C(=O)O[C@H](C)CN(C)Cc2ccccc2)C(=O)N1` (some centres not stated) showed an IC50 in the assay filed under Oryctolagus cuniculus [1] of 64 nM. This IC50 lies about 8-fold higher than the previous one.
In the assay listed under Oryctolagus cuniculus [1], `CC1=NC(=S)N(C(=O)OC2CCN(Cc3ccccc3)CC2)C(c2cccc([N+](=O)[O-])c2)/C1=C(\O)OC(C)C` (configuration not stated) showed an IC50 of 4 nM. Compared with the last molecule, the IC50 is about 16-fold lower.
In the assay filed under Oryctolagus cuniculus [1], `CCO/C(O)=C1\C(C)=NC(=S)N(C(=O)O[C@H]2CCN(Cc3ccccc3)C2)C1c1ccccc1C(F)(F)F` (some centres not stated) showed an IC50 of 2 nM.
Molecule `CC1=NC(=S)N(C(=O)OC2CCN(Cc3ccc(F)cc3)CC2)[C@H](c2ccccc2C(F)(F)F)/C1=C(\O)OC(C)C` gave an IC50 in the assay filed under Oryctolagus cuniculus [1] of 15 nM.
In the assay filed under Oryctolagus cuniculus [1], `CC1=NC(=S)N(C(=O)OC2CCN(Cc3ccc(F)cc3)CC2)C(c2ccccc2C(F)(F)F)/C1=C(\O)OC(C)C` (configuration not stated) showed an IC50 of 7 nM. This IC50 is about 2.1-fold lower than that of the molecule before.
On the same count and under the same terms, the same measure for `CC1=C(C(=O)OC(C)C)C(c2ccccc2C(F)(F)F)N(C(=O)OC2CCN(Cc3ccc(Cl)cc3)CC2)C(=O)N1` (configuration not stated): 55 nM; for `CC1=C(C(=O)OC(C)C)C(c2ccccc2C(F)(F)F)N(C(=O)OC2CCN(Cc3ccccc3)CC2)C(=O)N1` (configuration not stated): 50 nM; for `CC1=C(C(=O)OC(C)C)C(c2ccccc2C(F)(F)F)N(C(=O)OC2CCCN(Cc3ccccc3)C2)C(=O)N1` (configuration not stated): 130 nM.
On to `CC1=C(C(=O)OC(C)C)C(c2ccccc2C(F)(F)F)N(CCC2CCN(Cc3ccccc3)CC2)C(S)=N1` (configuration not stated), for which half-maximal inhibition in the assay filed under Oryctolagus cuniculus [1] (IC50) was put at 120 nM.
Turning to `CCOC(=O)C1=C(COCCN)NC(C)=C(C(=O)OC)C1c1ccccc1Cl` (configuration not stated) [AMLODIPINE], half-maximal inhibition in the assay listed under Oryctolagus cuniculus [1] (IC50) was put at 3 nM.
